Results as given in article PMC10582660 (Clinical and Translational Science, 2023).
Read-outs that look alike come from different tables or passages of the source. Marks after values point to notes of the source that are not given here.

Columns and labels:
[1] = Follow-up exploratory clinical study: plasma pharmacokinetics; type: in vivo, human; conditions: follow-up study; for AUC0–48h green tea/baseline ratio (90% CI) / Cmax,1 green tea/baseline ratio (90% CI): acute green tea vs baseline; for AUC0–48h, geometric mean (CV%) / t max,1, median (range) / Cmax: plasma; for Cmax: read-out: Cmax,1, geometric mean (CV%)
In short: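 Six healthy adults (3 male, 3 female) in sequential arms ≥7 days apart: oral test compound with water, then with acute brewed green tea, then tea alone. Plasma sampled 0–48 h at the main-study times. Analysed by UHPLC–MS/MS for parent and glucuronides. […] Green tea/baseline ratios on log-transformed data, paired two-tailed t-test.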

[2] = type: in vivo, human; conditions: for AUC0–96h, geometric mean (CV%) / AUC0–48h, geometric mean (CV%) / t 1/2, geometric mean (CV%) / t max,1, median (range): plasma, raloxifene 60 mg oral
In short: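 Open-label fixed-sequence crossover in 16 healthy adults (8 male, 8 female), arms ≥7 days apart, fasted from midnight. Oral 60 mg test compound tablet with 240 mL water at 50°C (baseline) or brewed green tea. Acute: tea (one bag, 240 mL water, 80°C, 3 min, cooled to 50°C) given with dose, then at 4 and 8 h. Chronic: tea three times daily for 4 days, then day 5 as acute.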

[3] = 16 healthy adults, baseline (water)

Compound	Metabolite‐to‐parent AUC0–48h ratio, geometric mean (CV%) ([1]; acute green tea)	AUC0–48h green tea/baseline ratio (90% CI) [1]	Cmax,1 green tea/baseline ratio (90% CI) [1]	Metabolite‐to‐parent AUC0–48h ratio, geometric mean (CV%) ([1]; baseline)	AUC0–48h, geometric mean (CV%) ([1]; acute green tea)	t max,1, median (range) ([1]; acute green tea)	t max,1, median (range) ([1]; baseline)	AUC0–48h, geometric mean (CV%) ([1]; six healthy adults, baseline)	Cmax ([1]; acute green tea) [µM]	Cmax ([1]; baseline) [µM]	Metabolite‐to‐parent AUC0–96h ratio, geometric mean (CV%) ([2]; acute green tea)	AUC0–48h green tea/baseline ratio (90% CI) ([2]; acute green tea vs baseline)	AUC0–96h green tea/baseline ratio (90% CI) ([2]; acute green tea vs baseline)	Cmax,1 green tea/baseline ratio (90% CI) ([2]; acute green tea vs baseline)	t 1/2 green tea/baseline ratio (90% CI) ([2]; acute green tea vs baseline)	Metabolite‐to‐parent AUC0–96h ratio, geometric mean (CV%) ([2]; baseline (water))	Metabolite‐to‐parent AUC0–96h ratio, geometric mean (CV%) ([2]; chronic green tea)	AUC0–48h green tea/baseline ratio (90% CI) ([2]; chronic green tea vs baseline)	AUC0–96h green tea/baseline ratio (90% CI) ([2]; chronic green tea vs baseline)	Cmax,1 green tea/baseline ratio (90% CI) ([2]; chronic green tea vs baseline)	further results
O=C(c1ccc(OCCN2CCCCC2)cc1)c1c(-c2ccc(O)cc2)sc2cc(O[C@@H]3O[C@H](C(=O)O)[C@@H](O)[C@H](O)[C@H]3O)ccc12 [Raloxifene 6‐glucuronide, raloxifene 6‐glucuronide]	22 (50)	0.88 (0.73–1.06)	0.73 (0.60–0.88)	23 (47)	166 (61) nM‐h	1 (1–3) h	1.25 (1–3) h	189 (46) nM‐h	0.00685	0.00939	39 (43)	0.57 (0.45–0.74)	0.60 (0.47–0.77)	0.38 (0.23–0.63)	1.08 (0.90–1.31)	37 (45)	37 (44)	0.59 (0.43–0.79)	0.67 (0.53–0.86)	0.50 (0.35–0.73)	t 1/2 green tea/baseline ratio (90% CI) ([2]; chronic green tea vs baseline): 0.92 (0.76–1.12); AUC0–96h, geometric mean (CV%) [2, 3]: 535 (48) nM‐h; AUC0–48h, geometric mean (CV%) ([2]; acute green tea): 255 (68) nM‐h; AUC0–96h, geometric mean (CV%) ([2]; acute green tea): 324 (79)* nM‐h; t 1/2, geometric mean (CV%) ([2]; acute green tea): 20.5 (36)^b h; t max,1, median (range) ([2]; acute green tea): 1.5 (0.5–4) h; AUC0–48h, geometric mean (CV%) ([2]; baseline (water)): 444 (56) nM‐h; t 1/2, geometric mean (CV%) ([2]; baseline (water)): 18.9 (40)^b h; t max,1, median (range) ([2]; baseline (water)): 1.5 (1–4) h; AUC0–48h, geometric mean (CV%) ([2]; chronic green tea): 261 (57) nM‐h; AUC0–96h, geometric mean (CV%) ([2]; chronic green tea): 360 (78) nM‐h; t 1/2, geometric mean (CV%) ([2]; chronic green tea): 17.8 (46)^c h; t max,1, median (range) ([2]; chronic green tea): 1.5 (1–6) h
O=C(c1ccc(OCCN2CCCCC2)cc1)c1c(-c2ccc(O[C@@H]3O[C@H](C(=O)O)[C@@H](O)[C@H](O)[C@H]3O)cc2)sc2cc(O)ccc12 [Raloxifene 4′‐glucuronide, raloxifene 4′‐glucuronide]	184 (25)	0.93 (0.81–1.06)	0.79 (0.68–0.93)	179 (23)	1368 (50) ^* nM‐h	1 (0.5–1) h	1.25 (1–3) h	1473 (50) nM‐h	0.075	0.0944	161 (36)	0.54 (0.43–0.68)	0.57 (0.45–0.73)	0.42 (0.31–0.57)	0.91 (0.72–1.16)	160 (34)	159 (34)	0.57 (0.43–0.76)	0.65 (0.51–0.82)	0.46 (0.31–0.70)	t 1/2 green tea/baseline ratio (90% CI) ([2]; chronic green tea vs baseline): 0.92 (0.72–1.18); AUC0–96h, geometric mean (CV%) [2, 3]: 2350 (45) nM‐h; AUC0–48h, geometric mean (CV%) ([2]; acute green tea): 1080 (55) nM‐h; AUC0–96h, geometric mean (CV%) ([2]; acute green tea): 1350 (69)** nM‐h; t 1/2, geometric mean (CV%) ([2]; acute green tea): 15.9 (66) h; t max,1, median (range) ([2]; acute green tea): 1.5 (0.5–6) h; AUC0–48h, geometric mean (CV%) ([2]; baseline (water)): 1990 (48) nM‐h; t 1/2, geometric mean (CV%) ([2]; baseline (water)): 17.0 (57)^b h; t max,1, median (range) ([2]; baseline (water)): 1.25 (0.25–4) h; AUC0–48h, geometric mean (CV%) ([2]; chronic green tea): 1134 (56) nM‐h; AUC0–96h, geometric mean (CV%) ([2]; chronic green tea): 1520 (76)* nM‐h; t 1/2, geometric mean (CV%) ([2]; chronic green tea): 15.6 (48)^b h; t max,1, median (range) ([2]; chronic green tea): 1.25 (0.5–3) h
